From ChEMBL document CHEMBL1122046, “Quaternary heterocyclylamino beta-lactams: a generic alternative to the classical acylamino side chain” (1982)
≈ marks a conversion by molar mass, not a printed value.

What was measured:
Assay type in all cases: functional
Streptococcus pyogenes = experiment: Minimum inhibitory concentration against aerobic organism Streptococcus pyogenes strain 3124
Summary of the method: (§1)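 Agar-dilution MIC in µg/mL against aerobic bacterial strains on tryptocase soy agar, with inoculum applied as spots. Most series used 10^5 cfu per spot, and a later series used 10^4 cfu per spot. In some tables, footnoted strains were instead tested on Mueller-Hinton or nutrient agar. β-Lactamase-producing strains are flagged.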

Klebsiella aerogenes = experiment: Minimum inhibitory concentration against aerobic organism Enterobacter aerogenes strain 2906; summary of the method: as §1
Pseudomonas aeruginosa = experiment: Minimum inhibitory concentration against aerobic organism Pseudomonas aeruginosa strain 2835; summary of the method: as §1
Serratia marcescens = experiment: Minimum inhibitory concentration against aerobic organism Serratia marcescens strain 2852; summary of the method: as §1
Shigella = experiment: Minimum inhibitory concentration against aerobic organism Shigella species strain 2880; summary of the method: as §1
Proteus mirabilis = experiment: Minimum inhibitory concentration against aerobic organism Proteus mirabilis strain 2830; summary of the method: as §1
[1] = Minimum inhibitory concentration against aerobic organism Salmonella schottmuelleri strain 2837; summary of the method: as §1
Escherichia coli = experiment: MIC against aerobic organism Escherichia coli strain 2891; summary of the method: as §1
Klebsiella pneumoniae = experiment: Minimum inhibitory concentration against aerobic organism Klebsiella pneumoniae strain 2882; summary of the method: as §1
Enterococcus faecalis = experiment: Minimum inhibitory concentration against aerobic organism Streptococcus faecalis strain 2864; summary of the method: as §1
Proteus vulgaris = experiment: Minimum inhibitory concentration against aerobic organism Proteus vulgaris strain 2829; summary of the method: as §1
Enterobacter cloacae = experiment: Minimum inhibitory concentration against aerobic organism Enterobacter cloacae strain 2646; summary of the method: as §1
Staphylococcus aureus = experiment: Minimum inhibitory concentration against aerobic organism Staphylococcus aureus strain 2868; conditions: Staphylococcus aureus; read-out: MIC; summary of the method: as §1
Morganella morganii = experiment: Minimum inhibitory concentration against aerobic organism Morganella morganii strain 2833; summary of the method: as §1
[2] = Streptococcus pyogenes, read-out: MIC
[3] = Klebsiella aerogenes, read-out: MIC
[4] = Serratia marcescens, read-out: MIC
[5] = Proteus mirabilis, read-out: MIC
[6] = Escherichia coli, read-out: MIC
[7] = Klebsiella pneumoniae, read-out: MIC
[8] = Proteus vulgaris, read-out: MIC
[9] = Enterobacter cloacae, read-out: MIC
[10] = Morganella morganii, read-out: MIC

Row | SMILES | MIC (Streptococcus pyogenes; [2]) | MIC (Klebsiella aerogenes; [3]) | MIC (Pseudomonas aeruginosa) | MIC (Serratia marcescens; [4]) | MIC (Shigella; Shigella, read-out: MIC) | MIC (Proteus mirabilis; [5]) | MIC ([1]; Salmonella, read-out: MIC) | MIC (Escherichia coli; [6]) | MIC (Klebsiella pneumoniae; [7]) | MIC (Enterococcus faecalis) | MIC (Proteus vulgaris; [8]) | MIC (Enterobacter cloacae; [9]) | MIC (Staphylococcus aureus) | MIC (Morganella morganii; [10]) | other results
1 | COc1ccc(C[n+]2ccc(N[C@@H]3C(=O)N4C(C(=O)[O-])=C(CSc5nnnn5C)CS[C@H]34)cc2)cc1 | < 0.06 µg/mL | 4 µg/mL (≈ 7.61 µM) | > 64 µg/mL | 64 µg/mL (≈ 122 µM) | 0.5 µg/mL (≈ 0.951 µM) | 16 µg/mL (≈ 30.4 µM) | 0.125 µg/mL (≈ 0.238 µM) | 0.25 µg/mL (≈ 0.476 µM) | 0.5 µg/mL (≈ 0.951 µM) | > 64 µg/mL | < 0.06 µg/mL | 8 µg/mL (≈ 15.2 µM) | 8 µg/mL (≈ 15.2 µM) | 16 µg/mL (≈ 30.4 µM) | –
2 | COc1ccc(C[n+]2ccc(N[C@@H]3C(=O)N4C(C(=O)[O-])=C(CSc5nnnn5C)CS[C@H]34)cc2)cc1OC | 0.125 µg/mL (≈ 0.225 µM) | 8 µg/mL (≈ 14.4 µM) | > 64 µg/mL | 64 µg/mL (≈ 115 µM) | 0.25 µg/mL (≈ 0.45 µM) | > 64 µg/mL | 0.5 µg/mL (≈ 0.9 µM) | 0.5 µg/mL (≈ 0.9 µM) | 0.5 µg/mL (≈ 0.9 µM) | > 64 µg/mL | 0.25 µg/mL (≈ 0.45 µM) | 64 µg/mL (≈ 115 µM) | 8 µg/mL (≈ 14.4 µM) | 32 µg/mL (≈ 57.6 µM) | –
3 | COC(=O)c1ccc(NC2C(=O)N3C(C(=O)[O-])=C(CSc4nnnn4C)CSC23)[n+](C)c1 (configuration not stated) | 16 µg/mL (≈ 33.5 µM) | > 128 µg/mL | > 128 µg/mL | > 128 µg/mL | > 128 µg/mL | > 128 µg/mL | 128 µg/mL (≈ 268 µM) | > 128 µg/mL | > 128 µg/mL | > 128 µg/mL | > 128 µg/mL | > 128 µg/mL | > 128 µg/mL | > 128 µg/mL | –
4 | CC(=O)OCC1=C(C(=O)[O-])N2C(=O)[C@@H](Nc3cc[n+](Cc4ccccc4)cc3)[C@H]2SC1 | – | 16 µg/mL (≈ 36.4 µM) | > 128 µg/mL | > 128 µg/mL | < 0.06 µg/mL | > 128 µg/mL | < 0.06 µg/mL | 0.5 µg/mL (≈ 1.14 µM) | < 0.06 µg/mL | 128 µg/mL (≈ 291 µM) | 0.125 µg/mL (≈ 0.284 µM) | 4 µg/mL (≈ 9.1 µM) | 4 µg/mL (≈ 9.1 µM) | > 128 µg/mL | –
5 | O=C([O-])C1=CCS[C@@H]2[C@H](Nc3cc[n+](Cc4ccccc4)cc3)C(=O)N12 | – | 64 µg/mL (≈ 174 µM) | 128 µg/mL (≈ 348 µM) | > 128 µg/mL | < 0.06 µg/mL | > 128 µg/mL | < 0.06 µg/mL | 1 µg/mL (≈ 2.72 µM) | < 0.06 µg/mL | 128 µg/mL (≈ 348 µM) | 0.125 µg/mL (≈ 0.34 µM) | 8 µg/mL (≈ 21.8 µM) | 16 µg/mL (≈ 43.5 µM) | > 128 µg/mL | –

More lines, main results first:

Row | MIC (Streptococcus pyogenes; [2]) | MIC (Klebsiella aerogenes; [3]) | MIC (Pseudomonas aeruginosa) | MIC (Serratia marcescens; [4]) | MIC (Shigella; Shigella, read-out: MIC) | MIC (Proteus mirabilis; [5]) | MIC ([1]; Salmonella, read-out: MIC) | MIC (Escherichia coli; [6]) | MIC (Klebsiella pneumoniae; [7]) | MIC (Enterococcus faecalis) | MIC (Proteus vulgaris; [8]) | MIC (Enterobacter cloacae; [9]) | MIC (Staphylococcus aureus) | MIC (Morganella morganii; [10]) | SMILES | other results
6 | < 0.39 µg/mL | – | – | – | 25 µg/mL (≈ 56.8 µM) | – | 12.5 µg/mL (≈ 28.4 µM) | > 100 µg/mL | > 100 µg/mL | 12.5 µg/mL (≈ 28.4 µM) | – | > 100 µg/mL | 3.12 µg/mL (≈ 7.08 µM) | – | C[n+]1ccccc1NC(C(=O)NC1C(=O)N2C1SC(C)(C)[C@@H]2C(=O)[O-])c1ccccc1 (some centres not stated) | –
7 | 32 µg/mL (≈ 76.3 µM) | 16 µg/mL (≈ 38.1 µM) | > 128 µg/mL | > 128 µg/mL | 32 µg/mL (≈ 76.3 µM) | 128 µg/mL (≈ 305 µM) | > 128 µg/mL | 64 µg/mL (≈ 153 µM) | 128 µg/mL (≈ 305 µM) | > 128 µg/mL | 0.5 µg/mL (≈ 1.19 µM) | > 128 µg/mL | > 128 µg/mL | > 128 µg/mL | Cn1nnnc1SCC1=C(C(=O)[O-])N2C(=O)C(Nc3cccc[n+]3C)C2SC1 (configuration not stated) | –
8 | 0.03 µg/mL (≈ 0.0618 µM) | 8 µg/mL (≈ 16.5 µM) | 128 µg/mL (≈ 264 µM) | 128 µg/mL (≈ 264 µM) | 0.0075 µg/mL (≈ 0.0154 µM) | 16 µg/mL (≈ 33 µM) | 0.0075 µg/mL (≈ 0.0154 µM) | 0.06 µg/mL (≈ 0.124 µM) | 0.06 µg/mL (≈ 0.124 µM) | 128 µg/mL (≈ 264 µM) | < 0.25 µg/mL | 8 µg/mL (≈ 16.5 µM) | 2 µg/mL (≈ 4.12 µM) | > 128 µg/mL | Cn1nnnc1SCC1=C(C(=O)[O-])N2C(=O)[C@@H](Nc3cc[n+](Cc4ccco4)cc3)[C@H]2SC1 | –
9 | 1 µg/mL (≈ 2.23 µM) | 128 µg/mL (≈ 286 µM) | > 128 µg/mL | > 128 µg/mL | 0.5 µg/mL (≈ 1.12 µM) | 128 µg/mL (≈ 286 µM) | 0.125 µg/mL (≈ 0.279 µM) | 0.5 µg/mL (≈ 1.12 µM) | 16 µg/mL (≈ 35.8 µM) | 128 µg/mL (≈ 286 µM) | < 0.06 µg/mL | 32 µg/mL (≈ 71.5 µM) | 32 µg/mL (≈ 71.5 µM) | > 128 µg/mL | CC(C)[n+]1ccc(N[C@@H]2C(=O)N3C(C(=O)[O-])=C(CSc4nnnn4C)CS[C@H]23)cc1 | –
10 | – | – | > 128 µg/mL | – | – | – | – | – | – | > 128 µg/mL | – | – | > 128 µg/mL | – | Cn1nnnc1SCC1=C(C(=O)[O-])N2C(=O)[C@@H](Nc3cc[n+](C)cc3)[C@H]2SC1 (stereo in doubt; 15b) | MIC (Streptococcus pyogenes): 32 µg/mL (≈ 76.3 µM); MIC (Klebsiella aerogenes): 16 µg/mL (≈ 38.1 µM); MIC (Serratia marcescens): 64 µg/mL (≈ 153 µM); MIC (Shigella): >128 µg/mL; MIC (Proteus mirabilis): >128 µg/mL; MIC [1]: >128 µg/mL; MIC (Escherichia coli): >128 µg/mL; MIC (Klebsiella pneumoniae): 64 µg/mL (≈ 153 µM); MIC (Proteus vulgaris): 4 µg/mL (≈ 9.54 µM); MIC (Enterobacter cloacae): >128 µg/mL; MIC (Morganella morganii): >128 µg/mL
